In ChEMBL document CHEMBL3351612, “Merremins A-G, resin glycosides from Merremia hederacea with multidrug resistance reversal activity” (J Nat Prod, 2014):

How the values were obtained:
[1] = Multidrug resistance reversal activity in human KB/VCR cells assessed as reduction in vinblastine IC50 at 25 uM incubated for 72 hrs by sulforhodamine B assay relative to untreated control; type: functional
Summary of the method: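 KB/VCR cells seeded 24 h, then given vinblastine serial dilutions (0.125–1 μM) with or without 25 μM sample for 72 h at 37 °C, 5% CO2. Cells fixed in 10% TCA (4 °C, 1 h), stained 15 min with 0.4% SRB in 1% HOAc, dye dissolved in 10 mM Tris base, A510 read. Fold reversal = IC50 of drug alone / IC50 with sample.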

[2] = Toxicity against human KB/VCR cells assessed as inhibition of cell growth at 25 uM incubated for 72 hrs by sulforhodamine B assay; type: cell-based; details: read-out: GI

| Structure (SMILES) | Ratio IC50 [1] | inhibition at 72 h, 25 µM [2] |
| --- | --- | --- |
| CCCCC[C@H]1CCCCCCCCCC(=O)O[C@H]2[C@H](O[C@H]3[C@H](O1)O[C@H](C)[C@H](O)[C@@H]3OC(C)=O)O[C@@H](C)[C@H](O[C@@H]1O[C@@H](C)[C@H](O[C@@H]3O[C@@H](C)[C@H](OC(=O)[C@@H](C)CC)[C@@H](O)[C@H]3O)[C@@H](O[C@@H]3O[C@H](CO)[C@@H](O)[C@H](O)[C@H]3O)[C@H]1OC(=O)[C@@H](C)CC)[C@H]2O | 2.3 | 0.91% |
| CCCCCCCC(=O)O[C@H]1[C@H](O[C@@H]2[C@@H](O)[C@H]3OC(=O)CCCCCCCCC[C@H](CCCCC)O[C@@H]4O[C@H](C)[C@H](OC(C)=O)[C@H](O)[C@H]4O[C@@H]3O[C@H]2C)O[C@@H](C)[C@H](O[C@@H]2O[C@@H](C)[C@H](OC(=O)[C@@H](C)CC)[C@@H](O)[C@H]2O)[C@H]1O[C@@H]1O[C@H](CO)[C@@H](O)[C@H](O)[C@H]1O | – | 93.8% |
| CCCCC[C@H]1CCCCCCCCCC(=O)O[C@H]2[C@H](O[C@H]3[C@H](O1)O[C@H](C)[C@H](OC(C)=O)[C@@H]3O)O[C@@H](C)[C@H](O[C@@H]1O[C@@H](C)[C@H](O[C@@H]3O[C@@H](C)[C@H](OC(=O)[C@@H](C)CC)[C@@H](O)[C@H]3O)[C@@H](O[C@@H]3O[C@H](CO)[C@@H](O)[C@H](O)[C@H]3O)[C@H]1OC(=O)[C@@H](C)CC)[C@H]2O | – | 97.8% |
| CCCCCCCCCC(=O)O[C@H]1[C@H](O[C@@H]2[C@@H](O)[C@H]3OC(=O)CCCCCCCCC[C@H](CCCCC)O[C@@H]4O[C@H](C)[C@H](OC(C)=O)[C@H](O)[C@H]4O[C@@H]3O[C@H]2C)O[C@@H](C)[C@H](O[C@@H]2O[C@@H](C)[C@H](OC(=O)[C@@H](C)CC)[C@@H](O)[C@H]2O)[C@H]1O[C@@H]1O[C@H](CO)[C@@H](O)[C@H](O)[C@H]1O | – | 96.6% |
| CCCCC[C@H]1CCCCCCCCCC(=O)O[C@H]2[C@@H](O)[C@H](O[C@H]3[C@H](O1)O[C@H](C)[C@H](O)[C@@H]3O)O[C@@H](C)[C@@H]2O[C@@H]1O[C@@H](C)[C@H](O[C@@H]2O[C@@H](C)[C@H](O)[C@@H](O)[C@H]2O)[C@@H](O[C@@H]2O[C@H](CO)[C@@H](O)[C@H](O)[C@H]2O)[C@H]1OC(=O)[C@@H](C)CC | 15.8 | -0.08% |
| CCCCC[C@@H](CCCCCCCCCC(=O)OC)O[C@@H]1O[C@H](C)[C@H](O)[C@H](O)[C@H]1O[C@@H]1O[C@@H](C)[C@H](O[C@@H]2O[C@@H](C)[C@H](O[C@@H]3O[C@@H](C)[C@H](OC(=O)[C@@H](C)CC)[C@@H](O)[C@H]3O)[C@@H](O[C@@H]3O[C@H](CO)[C@@H](O)[C@H](O)[C@H]3O)[C@H]2O)[C@@H](O)[C@H]1O | 2.5 | 0.23% |
| CCCCCCCCCC(=O)O[C@H]1[C@H](O[C@@H]2[C@@H](O)[C@H]3OC(=O)CCCCCCCCC[C@H](CCCCC)O[C@@H]4O[C@H](C)[C@H](O)[C@H](O)[C@H]4O[C@@H]3O[C@H]2C)O[C@@H](C)[C@H](O[C@@H]2O[C@@H](C)[C@H](OC(=O)[C@@H](C)CC)[C@@H](O)[C@H]2O)[C@H]1O[C@@H]1O[C@H](CO)[C@@H](O)[C@H](O)[C@H]1O | – | 96.7% |
| CCCCC[C@H]1CCCCCCCCCC(=O)O[C@H]2[C@@H](O)[C@H](O[C@H]3[C@H](O1)O[C@H](C)[C@H](O)[C@@H]3O)O[C@@H](C)[C@@H]2O[C@@H]1O[C@@H](C)[C@H](O[C@@H]2O[C@@H](C)[C@H](OC(=O)[C@@H](C)CC)[C@@H](OC(=O)/C=C/c3ccccc3)[C@H]2O)[C@@H](O[C@@H]2O[C@H](CO)[C@@H](O)[C@H](O)[C@H]2O)[C@H]1OC(=O)[C@@H](C)CC | – | 91.1% |
| CCCCC[C@H]1CCCCCCCCCC(=O)O[C@H]2[C@H](O[C@H]3[C@H](O1)O[C@H](C)[C@H](O)[C@@H]3O)O[C@@H](C)[C@H](O[C@@H]1O[C@@H](C)[C@H](O[C@@H]3O[C@@H](C)[C@H](OC(=O)[C@@H](C)CC)[C@@H](O)[C@H]3O)[C@@H](O[C@@H]3O[C@H](CO)[C@@H](O)[C@H](O)[C@H]3O)[C@H]1OC(=O)[C@@H](C)CC)[C@H]2O [MURUCOIDIN IV] | – | 97.5% |
| CCCCC[C@H]1CCCCCCCCCC(=O)O[C@H]2[C@@H](O)[C@H](O[C@H]3[C@H](O1)O[C@H](C)[C@H](O)[C@@H]3O)O[C@@H](C)[C@@H]2O[C@@H]1O[C@@H](C)[C@H](O[C@@H]2O[C@@H](C)[C@H](OC(=O)[C@@H](C)CC)[C@@H](O)[C@H]2O)[C@@H](O[C@@H]2O[C@H](CO)[C@@H](O)[C@H](O)[C@H]2O)[C@H]1OC(=O)[C@@H](C)CC [MURUCOIDIN V] | 142.5 | 7.72% |
